{
  "source": "ChEMBL document CHEMBL3588826",
  "about": "“Chimeric derivatives of functionalized amino acids and α-aminoamides: compounds with anticonvulsant activity in seizure models and inhibitory actions on central, peripheral, and cardiac isoforms of voltage-gated sodium channels” (Bioorg Med Chem, 2015)",
  "key": {"CAD": {"tested_on": "CAD", "experiment": "Frequency-dependent inhibition of voltage-gated sodium channel in mouse CAD cells assessed as decrease in current amplitude at 30 uM by whole cell patch-clamp electrophysiology", "type": "cell-based", "procedure,_shortened": "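CAD cells, whole-cell voltage clamp at room temperature, with compound at 1, 10 or 30 μM against 0.1% DMSO. Thirty identical test pulses were given at 10 Hz. Current was normalized as peak at pulse N over pulse 1, and the maximal decrement was read at the end of the train. One-way ANOVA with Dunnett's test; 4–10 cells per condition.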"}, "[1]": {"biological_target": "Sodium channel protein type 3 subunit alpha (Rattus norvegicus) (UniProt P08104)", "sequence (P08104 whole entry)": "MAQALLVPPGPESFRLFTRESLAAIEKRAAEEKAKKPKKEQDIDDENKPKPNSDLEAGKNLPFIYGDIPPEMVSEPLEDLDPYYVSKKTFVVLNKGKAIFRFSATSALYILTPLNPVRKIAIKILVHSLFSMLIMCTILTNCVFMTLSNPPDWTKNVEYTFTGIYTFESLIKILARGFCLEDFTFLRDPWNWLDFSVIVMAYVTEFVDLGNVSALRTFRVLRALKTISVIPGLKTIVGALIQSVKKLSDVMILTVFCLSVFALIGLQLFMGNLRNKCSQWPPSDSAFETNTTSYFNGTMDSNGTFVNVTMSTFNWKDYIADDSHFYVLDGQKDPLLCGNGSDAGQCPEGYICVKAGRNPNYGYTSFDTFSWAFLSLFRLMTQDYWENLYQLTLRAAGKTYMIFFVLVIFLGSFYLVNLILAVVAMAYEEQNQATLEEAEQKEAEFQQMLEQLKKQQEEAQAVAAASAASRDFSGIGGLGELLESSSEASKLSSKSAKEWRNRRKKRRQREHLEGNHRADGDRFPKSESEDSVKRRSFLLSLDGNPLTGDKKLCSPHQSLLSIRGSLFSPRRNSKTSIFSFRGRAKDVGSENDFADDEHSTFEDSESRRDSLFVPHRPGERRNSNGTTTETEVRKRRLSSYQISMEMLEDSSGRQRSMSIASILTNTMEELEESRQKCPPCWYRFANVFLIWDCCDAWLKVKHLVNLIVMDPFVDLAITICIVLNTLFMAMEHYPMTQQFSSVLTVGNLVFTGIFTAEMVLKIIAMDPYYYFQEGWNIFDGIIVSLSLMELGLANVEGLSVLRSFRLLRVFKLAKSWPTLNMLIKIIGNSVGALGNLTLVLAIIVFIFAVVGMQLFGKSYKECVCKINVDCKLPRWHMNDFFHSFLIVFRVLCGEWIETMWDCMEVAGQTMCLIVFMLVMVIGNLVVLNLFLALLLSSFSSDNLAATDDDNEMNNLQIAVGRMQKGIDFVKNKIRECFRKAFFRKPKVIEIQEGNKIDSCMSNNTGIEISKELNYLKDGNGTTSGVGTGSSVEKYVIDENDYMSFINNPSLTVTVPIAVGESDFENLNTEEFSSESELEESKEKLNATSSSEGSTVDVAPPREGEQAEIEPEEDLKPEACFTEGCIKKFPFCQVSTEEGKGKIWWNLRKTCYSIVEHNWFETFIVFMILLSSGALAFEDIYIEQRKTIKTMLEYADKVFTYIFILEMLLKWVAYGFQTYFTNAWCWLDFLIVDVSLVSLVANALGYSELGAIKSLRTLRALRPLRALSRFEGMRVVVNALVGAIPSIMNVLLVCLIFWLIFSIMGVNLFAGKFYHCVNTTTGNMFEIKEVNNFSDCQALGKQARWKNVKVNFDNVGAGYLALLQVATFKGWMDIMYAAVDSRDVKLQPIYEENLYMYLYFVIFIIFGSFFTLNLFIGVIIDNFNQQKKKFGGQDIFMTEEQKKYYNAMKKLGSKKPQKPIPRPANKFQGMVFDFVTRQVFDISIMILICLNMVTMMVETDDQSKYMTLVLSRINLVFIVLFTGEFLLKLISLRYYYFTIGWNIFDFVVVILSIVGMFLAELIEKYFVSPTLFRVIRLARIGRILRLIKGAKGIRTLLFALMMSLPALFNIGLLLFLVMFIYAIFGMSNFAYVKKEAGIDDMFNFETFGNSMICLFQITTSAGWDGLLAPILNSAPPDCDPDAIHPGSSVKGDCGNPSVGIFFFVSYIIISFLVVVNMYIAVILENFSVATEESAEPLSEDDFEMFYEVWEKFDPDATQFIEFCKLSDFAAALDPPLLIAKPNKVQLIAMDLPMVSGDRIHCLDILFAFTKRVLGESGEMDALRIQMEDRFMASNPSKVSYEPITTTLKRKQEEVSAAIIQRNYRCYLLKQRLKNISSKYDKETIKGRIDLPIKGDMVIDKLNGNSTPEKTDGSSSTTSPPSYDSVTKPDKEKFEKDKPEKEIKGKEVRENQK", "experiment": "Inhibition of rat Nav1.3 expressed in HEK293 cells assessed as half-maximal voltage for steady state fast-inactivation at 10 uM by whole cell patch-clamp electrophysiology (reference value: -65.44 +/-5.62 mV)", "type": "cell-based"}, "Rattus norvegicus [2]": {"tested_on": "Rattus norvegicus", "experiment": "Ratio of NOAEL in Sprague-Dawley rat to ED50 for anticonvulsant activity in po dosed Sprague-Dawley rat by MES test", "procedure,_shortened": "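Non-GLP 7-day repeated-dose study in female Sprague-Dawley rats, given by oral gavage at 20, 60 and 180 mg/kg/day. Endpoints: weight bearing, gait coordination, respiratory rate, relative organ weights, clinical chemistry and gross pathology, giving a NOAEL. The ratio divides the NOAEL by the oral MES ED50.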"}, "[3]": {"biological_target": "Sodium channel protein type 3 subunit alpha (Rattus norvegicus) (UniProt P08104)", "experiment": "Frequency-dependent inhibition of rat Nav1.3 expressed in HEK293 cells assessed as current amplitude at 10 uM by whole cell patch-clamp electrophysiology", "type": "cell-based", "procedure,_shortened": "(§1)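 Stable HEK293 lines expressing hNav1.1, rNav1.3, hNav1.7 or hNav1.5 were recorded by whole-cell voltage clamp at room temperature, with 10 μM compound versus 0.1% DMSO. A 30-pulse train was applied, and the read-out was the fraction of current remaining at the last pulse normalized to the first. Nav1.5 used hyperpolarized protocols.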"}, "[4]": {"biological_target": "Sodium channel protein type 9 subunit alpha (Homo sapiens) (UniProt Q15858)", "experiment": "Inhibition of human Nav1.7 expressed in HEK293 cells assessed as transition of channels to slow-inactivated state at 10 uM measured at -50 mV by whole cell patch-clamp electrophysiology", "type": "cell-based", "procedure,_shortened": "(§2)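 HEK293 cells stably expressing hNav1.1, rNav1.3, hNav1.7 or hNav1.5 were grown in DMEM with 10% FBS. Recordings were whole-cell voltage clamp at room temperature, with 10 μM compound versus 0.1% DMSO. Slow inactivation at −50 mV was calculated as 1 minus normalized peak INa. Nav1.5 used hyperpolarized protocols. Data are from 5–6 cells.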"}, "[5]": {"experiment": "Inhibition of voltage-gated sodium channel in mouse CAD cells assessed as transition of channels to slow-inactivated state measured at -50 mV by whole cell patch-clamp electrophysiology", "type": "cell-based", "procedure,_shortened": "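CAD cells were grown in Ham's F12/DMEM with 10% FBS at 37 °C and 5% CO2, with native Na+ currents mostly from Nav1.7. Whole-cell voltage clamp at room temperature across a range of concentrations against 0.1% DMSO. IC50 for induction of slow inactivation was taken from concentration-response curves at −50 mV (also at +20 mV).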"}, "Rattus norvegicus [6]": {"tested_on": "Rattus norvegicus", "experiment": "Toxicity in po dosed Sprague-Dawley rat assessed as increase in liver weight administered via gavage", "type": "organism-based", "conditions": "in vivo", "procedure,_shortened": "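Non-GLP repeated-dose study: female Sprague-Dawley rats given compound by oral gavage once daily for 7 days at 20, 60 and 180 mg/kg/day. Endpoints included weight bearing, gait coordination, respiratory rate, relative organ weights (liver, spleen, thymus), clinical chemistry and gross pathology; NOAEL derived.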"}, "[7]": {"biological_target": "T1, Sodium channel protein type 5 subunit alpha (Homo sapiens, UniProt Q14524)", "T1 sequence (Q14524 whole entry)": "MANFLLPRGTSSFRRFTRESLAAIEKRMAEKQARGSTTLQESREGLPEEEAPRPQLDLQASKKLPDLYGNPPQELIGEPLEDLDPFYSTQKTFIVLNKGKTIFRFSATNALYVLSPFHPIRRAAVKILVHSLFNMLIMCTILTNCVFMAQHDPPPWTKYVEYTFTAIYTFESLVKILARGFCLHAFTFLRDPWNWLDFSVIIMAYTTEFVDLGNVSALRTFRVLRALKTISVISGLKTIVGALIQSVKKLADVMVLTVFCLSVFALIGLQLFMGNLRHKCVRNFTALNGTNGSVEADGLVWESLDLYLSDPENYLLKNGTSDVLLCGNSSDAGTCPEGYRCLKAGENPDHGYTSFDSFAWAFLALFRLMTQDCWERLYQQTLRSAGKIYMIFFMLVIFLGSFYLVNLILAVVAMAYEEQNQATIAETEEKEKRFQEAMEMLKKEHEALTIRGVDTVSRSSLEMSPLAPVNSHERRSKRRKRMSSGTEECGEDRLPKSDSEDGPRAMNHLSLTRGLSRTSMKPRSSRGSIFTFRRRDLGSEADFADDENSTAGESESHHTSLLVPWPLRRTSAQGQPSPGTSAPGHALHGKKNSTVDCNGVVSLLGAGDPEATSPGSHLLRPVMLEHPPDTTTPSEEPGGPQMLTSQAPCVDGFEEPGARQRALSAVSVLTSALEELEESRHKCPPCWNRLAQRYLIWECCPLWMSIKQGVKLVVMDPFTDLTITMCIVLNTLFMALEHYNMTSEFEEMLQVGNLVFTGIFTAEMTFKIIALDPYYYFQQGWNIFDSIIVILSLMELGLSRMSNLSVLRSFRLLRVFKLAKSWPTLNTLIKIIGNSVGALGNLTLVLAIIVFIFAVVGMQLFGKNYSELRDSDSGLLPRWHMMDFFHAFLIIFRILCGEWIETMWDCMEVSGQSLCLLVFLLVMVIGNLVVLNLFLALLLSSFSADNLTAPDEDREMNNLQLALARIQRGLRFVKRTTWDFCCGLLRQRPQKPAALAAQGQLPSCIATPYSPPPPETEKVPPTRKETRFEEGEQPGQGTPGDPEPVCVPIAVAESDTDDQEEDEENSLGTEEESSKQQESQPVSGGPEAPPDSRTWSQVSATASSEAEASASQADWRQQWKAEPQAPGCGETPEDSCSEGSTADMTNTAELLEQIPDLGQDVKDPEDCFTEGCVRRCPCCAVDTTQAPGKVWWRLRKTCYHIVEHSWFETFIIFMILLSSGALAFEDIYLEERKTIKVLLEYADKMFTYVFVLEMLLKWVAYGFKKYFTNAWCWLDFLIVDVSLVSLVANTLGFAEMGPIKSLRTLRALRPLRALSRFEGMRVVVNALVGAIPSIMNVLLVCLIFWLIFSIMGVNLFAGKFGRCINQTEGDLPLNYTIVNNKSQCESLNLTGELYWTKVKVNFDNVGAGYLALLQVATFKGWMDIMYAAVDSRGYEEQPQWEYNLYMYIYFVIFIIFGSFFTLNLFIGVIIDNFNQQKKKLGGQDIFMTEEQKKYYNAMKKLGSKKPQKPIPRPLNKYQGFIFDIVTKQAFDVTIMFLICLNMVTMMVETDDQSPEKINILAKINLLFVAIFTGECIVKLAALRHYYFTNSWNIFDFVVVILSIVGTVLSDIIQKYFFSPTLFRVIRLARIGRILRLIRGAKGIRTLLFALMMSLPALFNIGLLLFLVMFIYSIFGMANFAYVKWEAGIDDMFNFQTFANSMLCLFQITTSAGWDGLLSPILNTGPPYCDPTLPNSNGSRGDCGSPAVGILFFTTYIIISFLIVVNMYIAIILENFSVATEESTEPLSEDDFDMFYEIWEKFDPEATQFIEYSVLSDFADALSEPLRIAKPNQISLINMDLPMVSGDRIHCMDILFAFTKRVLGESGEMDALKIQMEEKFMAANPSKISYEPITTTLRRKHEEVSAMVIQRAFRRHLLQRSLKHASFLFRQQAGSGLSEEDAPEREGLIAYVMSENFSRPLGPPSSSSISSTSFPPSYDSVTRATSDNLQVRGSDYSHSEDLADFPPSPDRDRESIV", "experiment": "Inhibition of human Nav1.5 expressed in HEK293 cells assessed as half-maximal voltage for steady state activation at 10 uM by whole cell patch-clamp electrophysiology (reference value: -55.71 +/-3.81 mV)", "type": "cell-based", "conditions": "hek293, 10 µM"}, "Rattus norvegicus [8]": {"species_on_record": "Rattus norvegicus", "experiment": "Inhibition of voltage-gated sodium channel in rat embryonic cortical neurons assessed as decrease in fraction of current available at 10 uM measured at -50 mV by whole cell patch-clamp electrophysiology", "procedure,_shortened": "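Embryonic cortical neurons were treated with 10 μM compound or 0.1% DMSO, whole-cell voltage clamp at room temperature. Slow inactivation was assessed at −50 mV, with the fraction inactivated taken as 1 minus the normalized INa. Student's t-test; 5–8 cells per condition.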"}, "[9]": {"experiment": "Protective index, ratio of TD50 for behavioural toxicity in ip dosed albino Sprague-Dawley rat to ED50 for anticonvulsant activity in ip dosed MES albino Sprague-Dawley rat model", "type": "organism-based", "conditions": "in vivo, read-out: Ratio TD50/ED50", "procedure,_shortened": "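Male albino Sprague-Dawley rats were dosed ip or orally. […] Protective index = TD50/ED50, the ED50 taken from maximal electroshock by the same route.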"}, "Rattus norvegicus [10]": {"tested_on": "Rattus norvegicus", "experiment": "Anticonvulsant activity in ip dosed rat assessed as decrease in partial complex or temporal lobe seizures by hippocampal kindeld seizure test", "type": "functional"}, "Rattus norvegicus [11]": {"tested_on": "Rattus norvegicus", "experiment": "Toxicity in po dosed Sprague-Dawley rat assessed as coordination in gait administered via gavage", "type": "organism-based", "conditions": "in vivo", "procedure,_shortened": "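Non-GLP 7-day repeated-dose study in female Sprague-Dawley rats given oral gavage at 20, 60 and 180 mg/kg/day. Endpoints were weight bearing, gait coordination, respiratory rate, relative organ weights, clinical chemistry and gross pathology, with NOAEL determined.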"}, "Mus musculus": {"tested_on": "Mus musculus", "experiment": "Anticonvulsant activity in ip dosed corneal kindled seizure mouse model measured after 0.25 hrs", "type": "functional"}, "Cytochrome P450 1A2": {"biological_target": "T2, Cytochrome P450 1A2 (Homo sapiens, UniProt P05177)", "T2 sequence (P05177 whole entry)": "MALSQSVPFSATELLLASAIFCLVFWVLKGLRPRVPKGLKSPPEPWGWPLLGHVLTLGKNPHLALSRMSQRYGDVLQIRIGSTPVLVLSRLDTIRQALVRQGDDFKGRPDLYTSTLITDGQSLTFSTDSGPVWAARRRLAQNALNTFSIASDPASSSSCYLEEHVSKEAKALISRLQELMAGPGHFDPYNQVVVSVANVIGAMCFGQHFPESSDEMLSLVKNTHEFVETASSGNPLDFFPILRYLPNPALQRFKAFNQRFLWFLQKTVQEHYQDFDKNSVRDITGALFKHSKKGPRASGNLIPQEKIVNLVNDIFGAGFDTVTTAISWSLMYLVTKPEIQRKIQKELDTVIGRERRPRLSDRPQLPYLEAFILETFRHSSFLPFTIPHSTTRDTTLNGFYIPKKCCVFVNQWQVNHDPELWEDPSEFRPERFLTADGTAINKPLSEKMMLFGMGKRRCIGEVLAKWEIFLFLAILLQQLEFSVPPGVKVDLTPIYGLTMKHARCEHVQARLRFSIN", "experiment": "Inhibition of human CYP1A2 at 10 uM", "type": "ADME", "procedure,_shortened": "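Test compound at 10 μM against a human CYP450 panel (CYP1A2, 2B6, 2C8, 2C9, 2C19, 2D6, 3A4/5). Direct inhibition was measured, and time-dependent inhibition was measured after a 30-min preincubation.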"}, "[12]": {"biological_target": "Sodium channel protein type 1 subunit alpha (Homo sapiens) (UniProt P35498)", "experiment": "Inhibition of human Nav1.1 expressed in HEK293 cells assessed as transition of channels to slow-inactivated state at 10 uM measured at -50 mV by whole cell patch-clamp electrophysiology", "type": "cell-based", "procedure,_shortened": "as §2"}, "[13]": {"biological_target": "T1, Sodium channel protein type 5 subunit alpha", "experiment": "Frequency-dependent inhibition of human Nav1.5 expressed in HEK293 cells assessed as current amplitude at 10 uM by whole cell patch-clamp electrophysiology", "type": "cell-based", "conditions": "hek293, 10 µM", "procedure,_shortened": "as §1"}},
  "note": "Activity calls are given as the source filed them. The calls are words filed in the database; no cut-off is given here.",
  "data": [
    {"smiles": "COC[C@@H](NC(C)=O)C(=O)NCc1ccc(Oc2cccc(OC(F)(F)F)c2)cc1", "values": [
      {"measurement": "inhibition", "setting": "CAD", "result": 44, "unit": "%"},
      {"measurement": "V1/2", "setting": "[1]", "result": -72.8, "unit": "mV"},
      {"measurement": "Ratio", "setting": "Rattus norvegicus [2]", "result": 10},
      {"measurement": "inhibition", "setting": "[3]", "result": "inactive"},
      {"measurement": "inhibition", "setting": "[4]", "result": "Active"},
      {"measurement": "IC50", "setting": "[5]", "result": 0.7, "unit": "µM"},
      {"measurement": "Activity", "setting": "Rattus norvegicus [6]", "result": "Toxic"},
      {"measurement": "V1/2", "setting": "[7]", "result": -48.99, "unit": "mV"},
      {"measurement": "inhibition", "setting": "Rattus norvegicus [8]", "result": "Active"},
      {"measurement": "selectivity ratio", "setting": "[9]", "result": 9.5},
      {"measurement": "ED50", "setting": "Rattus norvegicus [10]", "result": 22, "unit": "mg/kg"},
      {"measurement": "Activity", "setting": "Rattus norvegicus [11]", "result": "Toxic"},
      {"measurement": "ED50", "setting": "Mus musculus", "result": 41, "unit": "mg/kg"},
      {"measurement": "inhibition (INH)", "setting": "Cytochrome P450 1A2", "result": "Not Active"},
      {"measurement": "inhibition", "setting": "[12]", "result": "Active"},
      {"measurement": "inhibition (INH)", "setting": "[13]", "result": "Not Active"}
    ]}
  ]
}
